# Measured values reported in article PMC5161678 (Clinical cancer research : an official journal of the …, 2016).
# What was measured:
# CSF-1R [1] = details: CSF-1R in vitro; cited from earlier work
# CSF-1R [2] = biological target: T1, CSF-1R (Homo sapiens, UniProt P07333); assay: CSF-1R phosphorylation sandwich ELISA in CSF-1 treated monocytes; format: cell-based; details: recombinant CSF-1 10 ng/mL, 5 minutes, fedratinib 5 μM, pacritinib 1 μM
# nurse-like cells (NLC) = assay: NLC generation and survival in CLL patient PBMC cultures; format: cell-based, human; details: pacritinib 1 μM; for NLC survival: CLL PBMC cultured 7–10 days, ruxolitinib 5 μM; for NLC survival / intact NLC by morphology: fedratinib 5 μM; for intact NLC by morphology: established NLC cultures treated for 24 hours
# Procedure, shortened: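 PBMC from CLL patients not on therapy were plated at 3–5 × 10^6 cells/mL in RPMI with 10% FBS at 37°C, 5% CO2 for 7–10 days, then given test compound or DMSO vehicle. NLC were counted by morphology in five high-power fields or as high forward/side-scatter events by flow cytometry. Viability was read by annexin V/PI. For some cultures, CLL cells were gently removed before treatment.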
# CD5+CD19+ CLL B-cells = assay: CLL B-cell viability by Annexin V/PI staining in NLC cocultures; format: cell-based, human; details: for CLL viability: long-term NLC/CLL cocultures, ruxolitinib 5 μM, fedratinib 5 μM, pacritinib 1 μM
# [3] = in vivo; cited from earlier work
# lymphoma = details: cited from earlier work
# CSF-1R [4] = biological target: T1, CSF-1R; assay: in vitro radiometric kinase assay; format: biochemical
# [5] = tested on: monocyte-derived macrophages; assay: monocyte and monocyte-derived macrophage viability; format: cell-based, human
# ERK and AKT = ERK and AKT phosphorylation in CSF-1 treated monocytes; format: cell-based, human; details: pacritinib
# Procedure, shortened: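 Healthy-donor monocytes were CD14 bead-selected from PBMC, cultured overnight, then stimulated 5 min with recombinant human CSF-1 (10 ng/mL) plus test compound or DMSO vehicle. Lysis buffer: Tris pH 7.5, EDTA, NaCl, NP-40, deoxycholate, SDS and protease/phosphatase inhibitors. SDS-PAGE on 5–12% gradient gels, PVDF transfer, 1 h milk block. Probed for total and pT308/pS473 AKT, and total and pT202/Y204 ERK1/2.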
# T1 sequence (P07333 20-972): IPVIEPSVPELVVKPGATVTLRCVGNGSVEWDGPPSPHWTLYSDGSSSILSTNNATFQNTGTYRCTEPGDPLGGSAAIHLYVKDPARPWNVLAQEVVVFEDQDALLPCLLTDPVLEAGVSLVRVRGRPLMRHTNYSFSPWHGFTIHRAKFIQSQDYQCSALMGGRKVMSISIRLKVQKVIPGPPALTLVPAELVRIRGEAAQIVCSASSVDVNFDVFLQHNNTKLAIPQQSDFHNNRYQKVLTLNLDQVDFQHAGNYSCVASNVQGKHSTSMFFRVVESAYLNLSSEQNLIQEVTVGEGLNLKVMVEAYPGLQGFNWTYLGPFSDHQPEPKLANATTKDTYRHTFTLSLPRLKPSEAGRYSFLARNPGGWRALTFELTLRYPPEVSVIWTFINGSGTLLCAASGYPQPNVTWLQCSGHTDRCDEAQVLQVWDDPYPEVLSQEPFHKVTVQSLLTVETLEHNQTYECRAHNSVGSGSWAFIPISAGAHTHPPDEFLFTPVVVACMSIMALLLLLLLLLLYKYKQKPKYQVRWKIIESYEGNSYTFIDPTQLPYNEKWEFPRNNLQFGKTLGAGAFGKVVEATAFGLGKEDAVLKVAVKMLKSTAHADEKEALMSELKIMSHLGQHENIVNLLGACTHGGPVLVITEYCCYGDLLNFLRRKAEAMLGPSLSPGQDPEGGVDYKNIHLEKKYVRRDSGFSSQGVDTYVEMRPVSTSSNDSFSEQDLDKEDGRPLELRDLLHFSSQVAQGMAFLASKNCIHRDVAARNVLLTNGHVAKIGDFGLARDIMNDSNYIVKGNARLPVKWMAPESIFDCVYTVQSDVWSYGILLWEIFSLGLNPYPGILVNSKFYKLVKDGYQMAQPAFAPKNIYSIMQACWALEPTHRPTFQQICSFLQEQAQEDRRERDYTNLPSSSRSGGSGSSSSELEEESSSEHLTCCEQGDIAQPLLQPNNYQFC
IC50 (CSF-1R [4]) [nM],IC50 (in words) (CSF-1R [4]; CSF-1R),Compound,IC50 (CSF-1R [1]) [nM],total CSF-1R phosphorylation (CSF-1R [2]),NLC survival (nurse-like cells (NLC)),intact NLC by morphology (nurse-like cells (NLC)),CLL viability (CD5+CD19+ CLL B-cells),clinically achievable concentrations [3] [µM],"viable NLC by annexin V/PI staining (nurse-like cells (NLC); CLL cells removed from established NLC cultures, 24 hours)",tolerability (lymphoma; patients with lymphoma),"clinical activity (lymphoma; various NHL, including CLL)","induction of apoptosis in CLL samples (CD5+CD19+ CLL B-cells; paired CLL samples, ibrutinib 1 uM or pacritinib 1 uM)","monocyte and monocyte-derived macrophage viability ([5]; CSF-1-treated monocytes, clinically achievable concentrations)",signs of apoptotic cell death ([5]; pacritinib-treated macrophages),downstream phosphorylation of ERK and AKT (ERK and AKT)
–,–,Cc1cnc(Nc2ccc(OCCN3CCCC3)cc2)nc1Nc1cccc(S(=O)(=O)NC(C)(C)C)c1 [fedratinib],> 1000,significantly reduced,"significant, and near total, loss",rarely observed,significantly reduced,1 to 5,–,–,–,–,–,–,–
< 50,low nanomolar range,C1=C/COCc2cc(ccc2OCCN2CCCC2)Nc2nccc(n2)-c2cccc(c2)COC/1 [pacritinib],–,significantly reduced,"significant, and near total, loss",rarely observed,significantly reduced,–,viable NLC were no longer identified,well tolerated,clinical activity,significant increase,significantly impaired,"caspase 3 activation, loss of mitochondrial membrane potential, and changes in cell morphology",significantly impaired
–,–,N#CC[C@H](C1CCCC1)n1cc(-c2ncnc3[nH]ccc23)cn1 [ruxolitinib],~1000,–,modest,–,–,–,–,–,–,–,–,–,–
